Results of several laboratories.
Each line is one published result; the experiments were not run side by side. pIC50: −log10 of the molar value.
Observed: cell growth or viability

CC[C@H](C)[C@H](NC(=O)[C@H](CCCCN)NC(=O)[C@H](CCCNC(=N)N)NC(=O)[C@H](Cc1ccccc1)NC(=O)[C@H](CCCNC(=N)N)NC(=O)[C@H](CCCNC(=N)N)NC(=O)[C@H](CCCNC(=N)N)NC(=O)[C@H](Cc1ccccc1)NC(=O)[C@H](CCCCN)NC(=O)[C@H](CCCNC(=N)N)NC(=O)[C@H](CC(C)C)NC(=O)[C@@H](N)CCCNC(=N)N)C(=O)NCC(N)=O  pIC50 (A549; MTT; 24 h): < 3.30
COc1cc(C(=O)c2nc(-c3cccc4ncccc34)c[nH]2)cc(OC)c1OC  pIC50 (PC-3; MTS; 72 h): < 6.00
CC[C@H](C)[C@H](NC(=O)[C@H](CCCCN)NC(=O)[C@H](CCCCN)NC(=O)[C@H](CC(C)C)NC(=O)[C@H](CC(C)C)NC(=O)[C@H](CCCCN)NC(=O)[C@H](CCCCN)NC(=O)[C@H](CC(C)C)NC(=O)[C@H](CCCCN)NC(=O)[C@H](CCCCN)NC(=O)[C@@H](N)CC(C)C)C(=O)N[C@@H](CCCCN)C(=O)N[C@@H](CCCNC(=N)N)C(N)=O  pIC50 (A549; MTT; 24 h): < 3.30
COc1cc(C(=O)c2nc(-c3cccc4[nH]ccc34)c[nH]2)cc(OC)c1OC  pIC50 (PC-3; MTS; 72 h): ~8.89
CC(C)C[C@H](NC(=O)[C@H](CCCCN)NC(=O)[C@H](Cc1c[nH]c2ccccc12)NC(=O)[C@H](CCCNC(=N)N)NC(=O)[C@H](CCCCN)NC(=O)[C@H](CC(C)C)NC(=O)[C@H](Cc1ccccc1)NC(=O)[C@H](CCCCN)NC(=O)[C@H](CCCCN)NC(=O)[C@H](CC(C)C)NC(=O)[C@H](CC(C)C)NC(=O)[C@H](CCCCN)NC(=O)[C@@H](N)CO)C(N)=O  pIC50 (A549; MTT; 24 h): 4.59
CC[C@H](C)[C@H](NC(=O)CN)C(=O)NCC(=O)N[C@@H](C)C(=O)N[C@H](C(=O)N[C@@H](CC(C)C)C(=O)N[C@@H](CCCCN)C(=O)N[C@H](C(=O)N[C@@H](CC(C)C)C(=O)N[C@H](C(=O)N[C@H](C(=O)NCC(=O)N[C@@H](CC(C)C)C(=O)N1CCC[C@H]1C(=O)N[C@@H](C)C(=O)N[C@@H](CC(C)C)C(=O)N[C@H](C(=O)N[C@@H](CO)C(=O)N[C@@H](Cc1c[nH]c2ccccc12)C(=O)N[C@H](C(=O)N[C@@H](CCCCN)C(=O)N[C@@H](CCCNC(=N)N)C(=O)N[C@@H](CCCCN)C(=O)N[C@@H](CCCNC(=N)N)C(=O)N[C@@H](CCC(N)=O)C(=O)N[C@@H](CCC(N)=O)C(N)=O)[C@@H](C)CC)[C@@H](C)CC)[C@@H](C)O)[C@@H](C)O)C(C)C)C(C)C  pIC50 (IPEC-J2; MTT; 24 h): 5.07
C#CC[C@@H]1NC(=O)[C@@H](CCCNC(=N)N)NC(=O)[C@H]([C@@H](C)O)NC(=O)[C@@H](CCCN)NC(=O)[C@H](Cc2ccccc2)NC(=O)[C@@H](Cc2ccccc2)NC1=O  pIC50 (A549; ATP luminescence): < 4.00
CC[C@H](C)[C@H](NC(=O)[C@H](CCCNC(=N)N)NC(=O)[C@H](CCCNC(=N)N)NC(=O)[C@H](CCCCN)NC(=O)[C@H](CCCNC(=N)N)NC(=O)[C@H](CCCNC(=N)N)NC(=O)[C@H](CCCNC(=N)N)NC(=O)[C@H](CC(C)C)NC(=O)[C@H](CCCNC(=N)N)NC(=O)CNC(=O)[C@H](CCSC)NC(=O)[C@@H](N)CCSC)C(=O)N[C@@H](CCCCN)C(N)=O  pIC50 (A549; MTT; 24 h): < 3.30
COc1cc(C(=O)c2nc(-c3c[nH]c4ccccc34)c[nH]2)cc(OC)c1OC  pIC50 (PC-3; MTS; 72 h): 7.15
N.N.[Cl][Pt][Cl]  pIC50 (WSU-NHL; ATP luminescence; 72 h): 5.93
CC(C)[C@H](NC(=O)[C@H](CCCCN)NC(=O)[C@H](Cc1c[nH]c2ccccc12)NC(=O)[C@H](Cc1c[nH]c2ccccc12)NC(=O)[C@H](CCCNC(=N)N)NC(=O)[C@H](Cc1c[nH]c2ccccc12)NC(=O)[C@H](Cc1c[nH]cn1)NC(=O)[C@@H](N)CCCNC(=N)N)C(=O)N[C@@H](Cc1c[nH]cn1)C(=O)N[C@@H](Cc1c[nH]c2ccccc12)C(=O)N[C@@H](CCCNC(=N)N)C(=O)N[C@@H](CCC(=O)O)C(=O)N[C@@H](Cc1c[nH]c2ccccc12)C(N)=O  pIC50 (A549; MTT; 24 h): < 3.30
N.N.[Cl][Pt][Cl]  pIC50 (A549; MTT; 48 h): 4.33
N.N.[Cl][Pt][Cl]  pIC50 (NIH3T3; 96 h): 5.17
CC[C@@]1(O)C(=O)OCc2c1cc1n(c2=O)Cc2cc3ccccc3nc2-1  pIC50 (U-251; SRB; 48 h): 7.19
CC(=N)S  pIC50 (NIH3T3; 96 h; 3D culture): 3.48
S=P1(c2ccccc2)CCCCC1  pIC50 (PC-3; MTT; 72 h): < 4.00
